Measurements from ChEMBL document CHEMBL1132996, “Derivatives of (R)-1,11-methyleneaporphine: synthesis, structure, and interactions with G-protein coupled receptors” (J Med Chem, 2000).

Assays:
[1] = molecular target: T1, 5-hydroxytryptamine receptor 7 (Rattus norvegicus, UniProt P32305); experiment: Binding affinity against Rat 5-hydroxytryptamine 7 receptor using [3H]5-HT
[2] = molecular target: T2, 5-hydroxytryptamine receptor 1A (Homo sapiens, UniProt P08908)
T2 sequence (P08908 whole entry): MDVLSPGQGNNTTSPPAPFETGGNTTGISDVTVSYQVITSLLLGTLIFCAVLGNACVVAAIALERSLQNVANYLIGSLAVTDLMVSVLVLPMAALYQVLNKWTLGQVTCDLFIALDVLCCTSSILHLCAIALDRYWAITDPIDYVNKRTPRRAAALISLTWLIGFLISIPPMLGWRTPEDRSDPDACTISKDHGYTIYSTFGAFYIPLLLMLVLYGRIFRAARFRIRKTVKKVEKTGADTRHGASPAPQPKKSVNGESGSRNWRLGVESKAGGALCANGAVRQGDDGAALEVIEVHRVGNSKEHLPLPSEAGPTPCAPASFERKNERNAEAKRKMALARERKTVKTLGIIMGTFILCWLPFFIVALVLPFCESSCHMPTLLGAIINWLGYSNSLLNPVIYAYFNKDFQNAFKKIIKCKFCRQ

D(2) dopamine receptor [3] = molecular target: T3, D(2) dopamine receptor (Homo sapiens, UniProt P14416); experiment: Displacement of [3H]raclopride from human Dopamine receptor D2A
How it was run: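 Cloned human D2A receptor expressed in mouse fibroblast Ltk- cell membranes. Competition against [3H]raclopride binding, following an earlier method. Ki by nonlinear regression, mean ± SE of 2–3 experiments.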

[4] = molecular target: T4, 5-hydroxytryptamine receptor 1A (Rattus norvegicus, UniProt P19327); experiment: Binding affinity was measured on cloned rat 5-hydroxytryptamine 1A receptor which is labeled by [3H]8-OH-DPAT
T4 sequence (P19327 whole entry): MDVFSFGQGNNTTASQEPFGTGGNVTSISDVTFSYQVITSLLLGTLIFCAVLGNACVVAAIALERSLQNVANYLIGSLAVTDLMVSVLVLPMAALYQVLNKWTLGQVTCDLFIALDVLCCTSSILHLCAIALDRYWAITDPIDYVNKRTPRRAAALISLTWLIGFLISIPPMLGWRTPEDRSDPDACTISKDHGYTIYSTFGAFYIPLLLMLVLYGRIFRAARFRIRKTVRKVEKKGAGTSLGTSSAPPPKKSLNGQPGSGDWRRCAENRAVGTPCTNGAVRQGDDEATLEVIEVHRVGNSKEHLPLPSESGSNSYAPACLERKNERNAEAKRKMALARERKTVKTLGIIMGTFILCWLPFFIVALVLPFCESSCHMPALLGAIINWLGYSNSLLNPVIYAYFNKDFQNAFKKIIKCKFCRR

[5] = molecular target: T1, 5-hydroxytryptamine receptor 7; experiment: Displacement of [3H]5-HT from over-expressed rat 5-hydroxytryptamine 7 receptor
How it was run: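 Cloned rat 5-HT7 receptor in CHO or Sf9 cell membranes, in 50 mM Tris-HCl, 4 mM MgCl2, 1 mM EDTA, pH 7.4; 30-40 pM receptor. Competition against 0.8 nM [3H]5-HT, 60 min at 30 °C. Nonspecific binding defined with 10 μM methiothepin. Filtration, scintillation counting. Ki by nonlinear regression, mean ± SE of 2–3 experiments.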

[6] = molecular target: T2, 5-hydroxytryptamine receptor 1A; experiment: Binding affinity was measured on cloned human 5-hydroxytryptamine 1A receptor which is labeled by [3H]8-OH-DPAT
How it was run: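 Membranes from CHO cells expressing cloned human 5-HT1A receptor, in 50 mM Tris-HCl, 4 mM MgCl2, pH 7.4; about 40 pM receptor. Competition against 1 nM [3H]8-OH-DPAT, 60 min at 30 °C. Nonspecific binding defined with 10 μM WAY-100635. Filtration, liquid scintillation counting. Ki by nonlinear regression, mean ± SE of 2–3 experiments.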

D(2) dopamine receptor [7] = molecular target: T3, D(2) dopamine receptor; experiment: Binding affinity was measured on cloned Human D2A Receptor which is labeled by [3H]raclopride

T3 sequence (P14416 whole entry): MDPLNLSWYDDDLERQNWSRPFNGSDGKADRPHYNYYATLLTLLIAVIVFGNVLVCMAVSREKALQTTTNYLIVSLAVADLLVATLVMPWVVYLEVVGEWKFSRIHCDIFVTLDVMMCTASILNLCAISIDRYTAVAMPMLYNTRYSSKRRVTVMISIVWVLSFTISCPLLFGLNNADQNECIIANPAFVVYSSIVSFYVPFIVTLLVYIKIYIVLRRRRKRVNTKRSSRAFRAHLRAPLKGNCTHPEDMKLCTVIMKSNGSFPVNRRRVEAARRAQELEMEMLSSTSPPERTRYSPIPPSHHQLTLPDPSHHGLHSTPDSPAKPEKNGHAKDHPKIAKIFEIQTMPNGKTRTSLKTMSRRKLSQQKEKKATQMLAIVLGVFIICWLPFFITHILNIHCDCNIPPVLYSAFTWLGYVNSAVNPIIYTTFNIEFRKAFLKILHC
T1 sequence (P32305 whole entry): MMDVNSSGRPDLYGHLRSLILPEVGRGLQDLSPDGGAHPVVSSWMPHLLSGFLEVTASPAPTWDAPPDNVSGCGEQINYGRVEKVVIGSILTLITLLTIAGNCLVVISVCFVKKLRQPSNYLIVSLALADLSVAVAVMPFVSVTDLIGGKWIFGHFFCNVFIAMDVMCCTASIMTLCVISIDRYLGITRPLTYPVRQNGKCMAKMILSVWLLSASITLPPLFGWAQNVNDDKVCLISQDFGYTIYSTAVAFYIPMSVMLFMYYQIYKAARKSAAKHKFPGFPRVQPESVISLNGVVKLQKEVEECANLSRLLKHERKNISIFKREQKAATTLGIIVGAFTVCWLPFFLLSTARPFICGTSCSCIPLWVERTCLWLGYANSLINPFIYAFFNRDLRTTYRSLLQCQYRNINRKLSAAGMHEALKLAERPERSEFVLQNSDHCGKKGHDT

Compound	Ki [2] [nM]	Ki (D(2) dopamine receptor [3]) [nM]	Ki [4] [nM]	Ki [5] [nM]	Ki [6] [nM]	Ki (D(2) dopamine receptor [7]) [nM]	Ki [1] [nM]
Cc1cccc2c1-c1cccc3c1[C@@H](C2)N(C)CC3	14.4	–	–	–	–	–	38.3
CN1CCc2ccc3c4c2[C@H]1Cc1cccc(c1-4)C3=O	–	317	140	291	–	–	–
CC(=O)N[C@H]1c2cccc3c2-c2c1ccc1c2[C@@H](C3)N(C)CC1	–	7980	–	1320	716	–	–
CCCN(CCC)[C@H]1CCc2c(F)ccc(O)c2C1	87	–	–	–	–	3760	3180
CO[C@@]1(C)c2cccc3c2-c2c1ccc1c2[C@@H](C3)N(C)CC1	–	71	–	1.1	16.9	–	–
CO[C@]1(C)c2cccc3c2-c2c1ccc1c2[C@@H](C3)N(C)CC1	–	7.1	–	1.1	17.3	–	–
CCCN(CCC)[C@@H]1CCc2cccc(O)c2C1	–	–	–	–	–	–	8.81
CN1CCc2ccc3c4c2[C@H]1Cc1cccc(c1-4)[C@H]3N	–	261	–	13.4	142	–	–
NCCc1c[nH]c2ccc(C(N)=O)cc12	–	–	–	–	–	–	0.029
CN1CCc2cccc3c2[C@H]1Cc1ccc(O)c(O)c1-3 [APOMORPHINE]	–	–	–	–	–	–	188
C[C@@H]1c2cccc3c2-c2c1ccc1c2[C@@H](C3)N(C)CC1	5.05	–	–	–	–	19.4	3.36
CN1CCc2ccc3c4c2[C@H]1Cc1cccc(c1-4)[C@@H]3N	–	–	–	18	355	–	–
C[C@H]1c2cccc3c2-c2c1ccc1c2[C@@H](C3)N(C)CC1	31.1	–	–	–	–	39.2	5.6
CN1CCc2ccc3c4c2[C@H]1Cc1cccc(c1-4)[C@@]3(C)O	–	182	315	27.7	–	–	–

The next lines start with results.

Ki [2] [nM]	Ki (D(2) dopamine receptor [3]) [nM]	Ki [4] [nM]	Ki [5] [nM]	Ki [6] [nM]	Ki (D(2) dopamine receptor [7]) [nM]	Compound	Ki [1] [nM]
–	26	61.5	4.3	–	–	CN1CCc2ccc3c4c2[C@H]1Cc1cccc(c1-4)[C@]3(C)O	–
40.7	–	–	–	–	83.2	CN1CCc2ccc3c4c2[C@H]1Cc1cccc(c1-4)C3	6.9
–	3650	–	538	204	–	CC(=O)N[C@@H]1c2cccc3c2-c2c1ccc1c2[C@@H](C3)N(C)CC1	–
–	70.8	–	25.7	1.84	–	CCO[C@]1(CC)c2cccc3c2-c2c1ccc1c2[C@@H](C3)N(C)CC1	–
–	215	1210	103	–	–	CN1CCc2ccc3c4c2[C@H]1Cc1cccc(c1-4)[C@@H]3O	–
–	23.8	31	13.5	–	–	CN1CCc2ccc3c4c2[C@H]1Cc1cccc(c1-4)[C@H]3O	–
–	24.5	–	3.05	19.1	–	CCO[C@@]1(CC)c2cccc3c2-c2c1ccc1c2[C@@H](C3)N(C)CC1	–
